{
  "source": "ChEMBL document CHEMBL3259701",
  "about": "“Siderophore receptor-mediated uptake of lactivicin analogues in gram-negative bacteria” (J Med Chem, 2014)",
  "key": {"[1]": {"system": "Pseudomonas aeruginosa", "assay": "Ratio of MIC for Pseudomonas aeruginosa PAO1 harboring siderophore receptor fptA mutant to MIC for wild type Pseudomonas aeruginosa PAO1 in medium containing aztreonam and low-Fe by CLSI broth microdilution method", "type": "functional"}, "[2]": {"system": "Klebsiella pneumoniae", "assay": "Antibacterial activity against Klebsiella pneumoniae KP-3700 by CLSI broth microdilution method", "type": "functional"}, "[3]": {"assay": "Displacement of fluorescent Bocillin FL from Pseudomonas aeruginosa PBP2"}, "[4]": {"system": "Pseudomonas aeruginosa", "assay": "Ratio of MIC for Pseudomonas aeruginosa PAO1 harboring siderophore receptor piuA and pirA double mutant to MIC for wild type Pseudomonas aeruginosa PAO1 in medium containing low-Fe by CLSI broth microdilution method", "type": "functional", "how_it_was_run": "(§1)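 CLSI broth microdilution MICs in a modified Mueller-Hinton broth depleted of iron to mimic low in vivo iron. Tested against wild-type PAO1 and isogenic siderophore receptor knockout strains. Reported as the knockout-strain MIC divided by the PAO1 MIC in the same iron-depleted medium.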"}, "[5]": {"system": "Pseudomonas aeruginosa", "assay": "Ratio of MIC for Pseudomonas aeruginosa PAO1 harboring siderophore receptor piuA, pfeA and pirA mutant to MIC for wild type Pseudomonas aeruginosa PAO1 in Mueller-Hinton broth medium by CLSI broth microdilution method", "type": "functional", "how_it_was_run": "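Broth microdilution MIC per CLSI in standard Mueller-Hinton broth, run against wild-type P. aeruginosa PAO1 and isogenic PAO1 strains lacking one or more siderophore receptors. Value is the mutant-strain MIC divided by the PAO1 MIC.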"}, "[6]": {"system": "Pseudomonas aeruginosa", "assay": "Antibacterial activity against Pseudomonas aeruginosa PAO1 harboring siderophore receptor piuA and fptA double mutant in medium containing aztreonam and low-Fe by CLSI broth microdilution method", "type": "functional"}, "[7]": {"system": "Pseudomonas aeruginosa", "assay": "Ratio of MIC for Pseudomonas aeruginosa PAO1 harboring siderophore receptor fptA mutant to MIC for wild type Pseudomonas aeruginosa PAO1 in Mueller-Hinton broth medium by CLSI broth microdilution method", "type": "functional", "how_it_was_run": "(§2)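 Receptor-deficient PAO1 strain MIC divided by parent PAO1 MIC. Both MICs were obtained by CLSI broth microdilution in standard Mueller Hinton broth. A shift greater than 4× was taken to indicate that the deleted receptor(s) take part in drug uptake.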"}, "[8]": {"system": "Escherichia coli", "assay": "Antibacterial activity against Escherichia coli DH5alpha expressing beta-lactamase TEM-24 by CLSI broth microdilution method", "type": "functional", "settings": "DH5[alpha]"}, "[9]": {"system": "Pseudomonas aeruginosa", "assay": "Ratio of MIC for Pseudomonas aeruginosa PAO1 harboring siderophore receptor pirA mutant to MIC for wild type Pseudomonas aeruginosa PAO1 in medium containing aztreonam and low-Fe by CLSI broth microdilution method", "type": "functional"}, "[10]": {"system": "Pseudomonas aeruginosa", "assay": "Antibacterial activity against Pseudomonas aeruginosa PAO1 harboring siderophore receptor fptA mutant in Mueller-Hinton broth medium by CLSI broth microdilution method", "type": "functional", "how_it_was_run": "(§3)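 MIC by CLSI broth microdilution in standard Mueller Hinton broth. Tested against wild-type P. aeruginosa PAO1 and an isogenic panel lacking one or more siderophore receptors.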"}, "[11]": {"system": "Pseudomonas aeruginosa", "assay": "Ratio of MIC for Pseudomonas aeruginosa PAO1 harboring siderophore receptor pirA mutant to MIC for wild type Pseudomonas aeruginosa PAO1 in Mueller-Hinton broth medium by CLSI broth microdilution method", "type": "functional", "how_it_was_run": "as §2"}, "[12]": {"system": "Pseudomonas aeruginosa", "assay": "Antibacterial activity against Pseudomonas aeruginosa PAO1 harboring siderophore receptor piuA mutant in Mueller-Hinton broth medium by CLSI broth microdilution method", "type": "functional", "how_it_was_run": "as §3"}, "[13]": {"system": "Escherichia coli", "assay": "Antibacterial activity against Escherichia coli EC-28 by CLSI broth microdilution method", "type": "functional"}, "[14]": {"system": "Pseudomonas aeruginosa", "assay": "Ratio of MIC for Pseudomonas aeruginosa PAO1 harboring siderophore receptor piuA, pfeA and pirA mutant to MIC for wild type Pseudomonas aeruginosa PAO1 in medium containing aztreonam and low-Fe by CLSI broth microdilution method", "type": "functional"}, "[15]": {"system": "Pseudomonas aeruginosa", "assay": "Ratio of MIC for Pseudomonas aeruginosa PAO1 harboring siderophore receptor piuA and pfeA double mutant to MIC for wild type Pseudomonas aeruginosa PAO1 in medium containing low-Fe by CLSI broth microdilution method", "type": "functional", "how_it_was_run": "as §1"}, "[16]": {"system": "Pseudomonas aeruginosa", "assay": "Ratio of MIC for Pseudomonas aeruginosa PAO1 harboring siderophore receptor fpvA mutant to MIC for wild type Pseudomonas aeruginosa PAO1 in medium containing aztreonam and low-Fe by CLSI broth microdilution method", "type": "functional"}, "[17]": {"system": "Pseudomonas aeruginosa", "assay": "Ratio of MIC for Pseudomonas aeruginosa PAO1 harboring siderophore receptor piuA and fpvA double mutant in MHB medium to MIC for Pseudomonas aeruginosa PAO1 harboring siderophore receptor piuA and fpvA double mutant in medium containing low-Fe by CLSI broth microdilution method", "type": "functional"}, "[18]": {"system": "Pseudomonas aeruginosa", "assay": "Antibacterial activity against Pseudomonas aeruginosa PAO1 harboring siderophore receptor piuA and pfeA double mutant in Mueller-Hinton broth medium by CLSI broth microdilution method", "type": "functional", "how_it_was_run": "as §3"}, "[19]": {"system": "Pseudomonas aeruginosa", "assay": "Antibacterial activity against Pseudomonas aeruginosa PAO1 harboring siderophore receptor piuA and pfeA double mutant in medium containing low-Fe by CLSI broth microdilution method", "type": "functional", "how_it_was_run": "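MIC by CLSI broth microdilution in a modified Mueller Hinton broth depleted of iron to mimic the low-iron in vivo environment. Tested against PAO1 and isogenic strains lacking one or more siderophore receptors.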"}, "[20]": {"system": "Pseudomonas aeruginosa", "assay": "Antibacterial activity against Pseudomonas aeruginosa PAO1 harboring siderophore receptor pirA mutant in Mueller-Hinton broth medium by CLSI broth microdilution method", "type": "functional", "how_it_was_run": "as §3"}, "[21]": {"system": "Pseudomonas aeruginosa", "assay": "Antibacterial activity against Pseudomonas aeruginosa PAO1 in Mueller-Hinton broth medium by CLSI broth microdilution method", "type": "functional", "how_it_was_run": "as §3"}, "[22]": {"system": "Pseudomonas aeruginosa", "assay": "Antibacterial activity against Pseudomonas aeruginosa PAO1 harboring siderophore receptor piuA and pfeA double mutant in medium containing aztreonam and low-Fe by CLSI broth microdilution method", "type": "functional"}, "[23]": {"system": "Pseudomonas aeruginosa", "assay": "Ratio of MIC for Pseudomonas aeruginosa PAO1 harboring siderophore receptor piuA and pirA double mutant in MHB medium to MIC for Pseudomonas aeruginosa PAO1 harboring siderophore receptor piuA and pirA double mutant in medium containing low-Fe by CLSI broth microdilution method", "type": "functional"}, "[24]": {"system": "Pseudomonas aeruginosa", "assay": "Antibacterial activity against Pseudomonas aeruginosa 1091-05 by CLSI broth microdilution method", "type": "functional"}, "[25]": {"system": "Pseudomonas aeruginosa", "assay": "Antibacterial activity against Pseudomonas aeruginosa PAO1 harboring siderophore receptor piuA and fptA double mutant in Mueller-Hinton broth medium by CLSI broth microdilution method", "type": "functional", "how_it_was_run": "as §3"}},
  "data": [
    {"smiles": "CC(C)(O/N=C(\\C(=O)N[C@H]1CON(C2(C(=O)O)C[C@H](N3C(=O)c4cc(O)c(O)cc4C3=O)C(=O)O2)C1=O)c1csc(N)n1)C(=O)O", "note": "(stereo not given in full)", "values": [
      {"measurement": "Ratio", "setting": "[1]", "value": 1},
      {"measurement": "MIC", "setting": "[2]", "value": 0.5, "unit": "µg/mL"},
      {"measurement": "IC50", "setting": "[3]", "value": 3.7, "unit": "µM"},
      {"measurement": "Ratio", "setting": "[4]", "value": ">=8"},
      {"measurement": "Ratio", "setting": "[5]", "value": 32},
      {"measurement": "MIC", "setting": "[6]", "value": 4, "unit": "µg/mL"},
      {"measurement": "Ratio", "setting": "[7]", "value": 8},
      {"measurement": "MIC", "setting": "[8]", "value": 0.06, "unit": "µg/mL"},
      {"measurement": "Ratio", "setting": "[9]", "value": 1},
      {"measurement": "MIC", "setting": "[10]", "value": 4, "unit": "µg/mL"},
      {"measurement": "Ratio", "setting": "[11]", "value": 1},
      {"measurement": "MIC", "setting": "[12]", "value": 8, "unit": "µg/mL"},
      {"measurement": "MIC", "setting": "[13]", "value": 0.25, "unit": "µg/mL"},
      {"measurement": "Ratio", "setting": "[14]", "value": 1},
      {"measurement": "Ratio", "setting": "[15]", "value": ">=4"},
      {"measurement": "Ratio", "setting": "[16]", "value": 0.5},
      {"measurement": "Ratio", "setting": "[17]", "value": 64},
      {"measurement": "MIC", "setting": "[18]", "value": 8, "unit": "µg/mL"},
      {"measurement": "MIC", "setting": "[19]", "value": 0.125, "unit": "µg/mL"},
      {"measurement": "MIC", "setting": "[20]", "value": 0.5, "unit": "µg/mL"},
      {"measurement": "MIC", "setting": "[21]", "value": 0.5, "unit": "µg/mL"},
      {"measurement": "MIC", "setting": "[22]", "value": 4, "unit": "µg/mL"},
      {"measurement": "Ratio", "setting": "[23]", "value": 64},
      {"measurement": "MIC", "setting": "[24]", "value": 0.5, "unit": "µg/mL"},
      {"measurement": "MIC", "setting": "[25]", "value": 8, "unit": "µg/mL"}
    ]}
  ]
}
